Assay results taken from article PMC5033715 (International journal of toxicology, 2016).
Values joined by “and” are separate entries in the source; they are usually repeats but may differ in a detail not shown here. Equal entries are not always repeated. “Also recorded” adds a separate entry of the source. Where two headings read alike, the source gives them in different places. Marks after values point to notes of the source that are not given here.

Columns and labels:
[1] = system: adult Sprague Dawley male rats; assay: Repeated dose study; format: in vivo, rat; conditions: 80 mg/kg/day for 14 days; days 4, 8, 14, 21
[2] = system: adult Sprague Dawley male rats; assay: Single dose study; format: in vivo, rat; conditions: single oral 500 mg/kg; 2, 4, 8 or 14 days post-dosing
Procedure, shortened: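 Satellite rats given vehicle or a single 500 mg/kg oral dose were euthanized (pentobarbital 200 mg/kg ip) at 2, 4, 8 and 14 days. Brain, kidney, liver, adrenal, testes, stomach, intestines, duodenum, pancreas, heart, lungs, spleen, thymus and rib were sectioned at 5 μm and H&E stained, n=3. A board-certified veterinary pathologist examined them unblinded by light microscopy.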

[3] = Solubility for intravenous administration; format: physicochemical; conditions: at concentrations required for IV administration of the test dose
[4] = Pharmacokinetic experiment, single 80 mg/kg oral dose, plasma LC-MS/MS; format: in vivo, rat; conditions: for Geometric mean of plasma concentration (95% lower and upper confidence limits) / Plasma concentration, Median (minimum; maximum): n=3
Procedure, shortened: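 Adult male Sprague-Dawley rats with indwelling jugular catheters, caged singly and acclimated 5 days, were fasted 12 h and given 80 mg/kg by oral gavage. Catheter blood was drawn at 0.5–48 hr, at least 3 rats per time point. EDTA plasma was acetonitrile-extracted with reserpine internal standard and assayed by LC-MS/MS (C18, duplicates; LLOQ 0.2 ng/ml). Median concentrations gave kel, Vd, Cl and T½. Cmax and Tmax were read from the curve, and ka from a one-compartment fit.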

[5] = Blood concentrations after single high dose; format: in vivo, rat
mouse models of colitis = conditions: cited from earlier work
LANCL2 = conditions: cited from earlier work
[6] = system: adult Sprague Dawley male rats; assay: Single dose study; format: in vivo, rat; conditions: for tBILI, mean plasma: control 0.10; for ALT, mean plasma: control 39; for AST, mean plasma: control 69; for ALP, mean plasma: control 300
Procedure, shortened: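 After a 12 h fast, rats received vehicle or one 500 mg/kg oral gavage. Separate satellite rats (3 treated, 4 control per time point) were euthanized with intraperitoneal pentobarbital 200 mg/kg at 2, 4, 8 and 14 days. Blood was run through a haematology and chemistry panel including ALT, AST, bilirubin, glucose, BUN, creatinine, electrolytes, cholesterol and proteins; group means are reported.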

[7] = system: adult Sprague Dawley male rats; assay: Repeated dose study; format: in vivo, rat; conditions: for O_REAR (rears during observation period), least squares means (95% confidence interval): 80 mg/kg/day
Procedure, shortened: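 Male Sprague-Dawley rats (200–250 g) were housed 2 per cage on a reverse light cycle and fasted 12 h before dosing. They received vehicle or 80 mg/kg (20 mg/mL suspension) by oral gavage daily for 14 days, then 7 drug-free days; n=10, 8 at day 21. FOB ran at baseline (day −3/−4) and days 3, 7, 14 and 21. It covered quantal/categorical endpoints (Mantel-Haenszel chi-square, 2 blocks) and continuous endpoints (weight, temperature, rotarod, grip, foot splay) as mixed-model least-squares means.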

[8] = system: adult Sprague Dawley male rats; assay: Single dose study; format: in vivo, rat
Procedure, shortened: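 Rats were fasted 12 h, then given one oral gavage of vehicle or 500 mg/kg as a 100 mg/mL suspension; n=10. The functional observational battery was scored at baseline (day −3 or −4), 4 h, and days 1, 7 and 14. Quantal and categorical endpoints were compared by Fisher's exact test. Continuous endpoints (body weight, grip strength and others) were analysed by mixed model with rat as random effect, giving least-squares means per time point.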

[9] = system: adult Sprague Dawley male rats; assay: Repeated dose study; format: in vivo, rat; conditions: 80 mg/kg/day over 14 days
[10] = Day 2 after single oral 500 mg/kg
[11] = Day 4 after single oral 500 mg/kg
[12] = Day 8 after single oral 500 mg/kg
[13] = Day 14 after single oral 500 mg/kg

O=C(c1cccc(-c2nc3ccccc3[nH]2)n1)N1CCN(C(=O)c2cccc(-c3nc4ccccc4[nH]3)n2)CC1 [BT-11, piperazine-1,4-diylbis((6-(1H-benzo[d]imidazo-2-y)pyridin-2-yl)methanone)]
clinical pathological examination of blood samples, control vs test [1]: did not reveal any clinical or statistical differences
histopathologic comparison, vehicle control vs BT-11-exposed [2]: No significant differences
solubility [3]: too insoluble to administer by the intravenous route; also recorded: relatively insoluble; also recorded: insufficiently soluble to be given IV
time to steady state (97% level) after repeated dosing ([4]; 5 × T ½, assuming single-compartment, dose-independent pharmacokinetics): approximately 15 hr
Geometric mean of plasma concentration (95% lower and upper confidence limits) ([4]; 0.5 hr after 80 mg/kg oral): 14.60 (2.94; 72.53) ng/ml
Plasma concentration, Median (minimum; maximum) ([4]; 0.5 hr after 80 mg/kg oral): 12.18 (8.55; 29.89) ng/ml
Geometric mean of plasma concentration (95% lower and upper confidence limits) ([4]; 1 hr after 80 mg/kg oral): 23.99 (4.66; 123.40) ng/ml
Plasma concentration, Median (minimum; maximum) ([4]; 1 hr after 80 mg/kg oral): 20.95 (13.42; 49.11) ng/ml
Geometric mean of plasma concentration (95% lower and upper confidence limits) ([4]; 2 hr after 80 mg/kg oral): 19.65 (4.28; 90.23) ng/ml
Plasma concentration, Median (minimum; maximum) ([4]; 2 hr after 80 mg/kg oral): 16.88 (11.65; 38.62) ng/ml
Geometric mean of plasma concentration (95% lower and upper confidence limits) ([4]; 4 hr after 80 mg/kg oral): 8.24 (1.89; 35.94) ng/ml
Plasma concentration, Median (minimum; maximum) ([4]; 4 hr after 80 mg/kg oral): 11.07 (4.16; 12.14) ng/ml
Geometric mean of plasma concentration (95% lower and upper confidence limits) ([4]; 8 hr after 80 mg/kg oral): 5.24 (2.16; 12.73) ng/ml
Plasma concentration, Median (minimum; maximum) ([4]; 8 hr after 80 mg/kg oral): 4.33 (4.20; 7.91) ng/ml
Geometric mean of plasma concentration (95% lower and upper confidence limits) ([4]; 12 hr after 80 mg/kg oral): 1.84 (1.39; 2.45) ng/ml
Plasma concentration, Median (minimum; maximum) ([4]; 12 hr after 80 mg/kg oral): 1.83 (1.65; 2.07) ng/ml
Geometric mean of plasma concentration (95% lower and upper confidence limits) ([4]; 16 hr after 80 mg/kg oral): 2.31 (0.12; 44.19) ng/ml
Plasma concentration, Median (minimum; maximum) ([4]; 16 hr after 80 mg/kg oral): 1.40 (0.99; 8.98) ng/ml
Geometric mean of plasma concentration (95% lower and upper confidence limits) ([4]; 20 hr after 80 mg/kg oral): 1.06 (0.29; 3.90) ng/ml
Plasma concentration, Median (minimum; maximum) ([4]; 20 hr after 80 mg/kg oral): 1.39 (0.58; 1.49) ng/ml
Geometric mean of plasma concentration (95% lower and upper confidence limits) ([4]; 24 hr after 80 mg/kg oral): 0.95 (0.04; 21.25) ng/ml
Plasma concentration, Median (minimum; maximum) ([4]; 24 hr after 80 mg/kg oral): 1.01 (0.26; 3.22) ng/ml
Geometric mean of plasma concentration (95% lower and upper confidence limits) ([4]; 48 hr after 80 mg/kg oral): 1.57 (0.47; 5.31) ng/ml
Plasma concentration, Median (minimum; maximum) ([4]; 48 hr after 80 mg/kg oral): 1.90 (0.90; 2.27) ng/ml
Cmax (maximal concentration) ([4]; single 80 mg/kg oral, estimated from graph of median plasma concentrations): 21 ng/mL
Half-life (T ½) ([4]; single 80 mg/kg oral, median values 0.5-8 hr, 80 mg/kg): 3 h
blood concentration, individual samples ([5]; 2 hr after 500 mg/kg oral): 32 ng/mL and 3.1 ng/mL and 13 ng/mL
blood concentration, individual samples ([5]; 4 hr after 500 mg/kg oral): 17 ng/mL and 15 ng/mL and 6.7 ng/mL
blood concentration, individual samples ([5]; 22 hr after 500 mg/kg oral): 3.0 ng/mL and 9.6 ng/mL and 3.3 ng/mL
inflammatory F4/80+ CD11b+ macrophages and effector Th1 cells in the gut mucosa (mouse models of colitis; 3 mouse models of colitis): decreased numbers
lowest dose with therapeutic efficacy (mouse models of colitis; 3 validated mouse models of colitis): 8 mg/kg/day
Th1 cells and Th17 cells in the spleen and MLN (mouse models of colitis; mouse colitis): decreased the levels
colonic expression of IL-10 and LANCL2 (mouse models of colitis; oral, dose-dependent): up-regulated
colonic expression of TNFα (mouse models of colitis; oral, dose-dependent): down-regulated
reduction in gut inflammation (mouse models of colitis; oral, mice, 3 mouse models of colitis/IBD): 90%
lowest (minimal) efficacious dose (mouse models of colitis; oral, mice): 8 mg/kg
reduction of colonic lesions (mouse models of colitis; oral, mice, doses 80 mg/kg and as low as 8 mg/kg): 4 X
LANCL2 binding (LANCL2): binds LANCL2
tBILI, mean plasma [6, 10]: 0.20^a mg/dL
ALT, mean plasma [6, 10]: 126^a IU/L
AST, mean plasma [6, 10]: 269^a IU/L
ALP, mean plasma [6, 10]: 376^a IU/L
tBILI, mean plasma [6, 11]: 0.23^a mg/dL
ALT, mean plasma [6, 11]: 52^a IU/L
AST, mean plasma [6, 11]: 106^a IU/L
ALP, mean plasma [6, 11]: 294^a IU/L
tBILI, mean plasma [6, 12]: 0.13 ^a mg/dL
ALT, mean plasma [6, 12]: 53^a IU/L
AST, mean plasma [6, 12]: 80^a IU/L
ALP, mean plasma [6, 12]: 288 ^a IU/L
tBILI, mean plasma [6, 13]: 0.10^a mg/dL
ALT, mean plasma [6, 13]: 41^a IU/L
AST, mean plasma [6, 13]: 67^a IU/L
ALP, mean plasma [6, 13]: 265^a IU/L
FOB quantal endpoints, treated vs control ([7]; 80 mg/kg/day oral for 14 days): No quantal differences
behavioral evidence of detrimental effects ([7]; 80 mg/kg/day oral, 2 weeks of treatment and 1 week post-dosing): No behavioral evidence of detrimental effects
weight and hind grip, treated vs control ([7]; 14 daily oral doses of 80 mg/kg, to day 21): no significant differences
O_REAR (rears during observation period), least squares means (95% confidence interval) ([7]; Study day 3, control 29.17, P=0.4916): 27.23 (13.90-40.57)
O_REAR (rears during observation period), least squares means (95% confidence interval) ([7]; Study day 7, control 27.97, P=0.1985): 24.33 (11.00-37.67)
O_REAR (rears during observation period), least squares means (95% confidence interval) ([7]; Study day 14, control 30.27, P=0.0273): 23.93 (10.60-37.27)
tolerability ([7]; oral, 14 days at 80 mg/kg (cumulative dose 1,120 mg/kg)): well-tolerated
weight difference vs control ([8]; 14 days after single 500 mg/kg bolus dose): < 4%
hind grip strength, least squares mean ([8]; day 1 after single oral 500 mg/kg, control 0.46, p=0.0272): 0.40
weight, least squares mean ([8]; day 14 after single oral 500 mg/kg, control 264.46, p=0.0006): 254.71
FOB quantal endpoints, treated vs control ([8]; single oral 500 mg/kg): no differences
behavioral evidence of detrimental effects ([8]; single oral 500 mg/kg, 2 weeks observation): No obvious behavioral evidence of detrimental effects
FOB categorical endpoints, treated vs control ([8]; single oral 500 mg/kg, time points beyond baseline): did not differ
tolerability ([8]; single oral bolus of 500 mg/kg): well-tolerated
histopathologic evidence of toxic injury [9]: no histopathologic evidence of toxic injury

O=C(Nc1cccc(-c2nc3ccccc3[nH]2)c1)c1ccc(C(=O)Nc2cccc(-c3nc4ccccc4[nH]3)c2)cc1 [CID247228, N^1,N^4-bis(3-(1H-benzo[d]imidazo-2-yl)phenyl)terephthalamide, reference compound]
anti-inflammatory activity in mice with colitis (mouse models of colitis; oral): potent oral anti-inflammatory therapeutic
LANCL2 binding (LANCL2): ligand of LANCL2

CC1=CC(=O)CC(C)(C)[C@@]1(O)/C=C/C(C)=C\C(=O)O [Abscisic acid]
LANCL2 binding (LANCL2; leads to elevation of intracellular cAMP, activation of PKA): binds to LANCL2
